# Bioassay records deposited in PubChem by several laboratories.
# eIF4E-4G inh – eIF4E–eIF4G protein interaction inhibitors, primary screen, biochemical, uHTS, TR-FRET, eIF4GI fragment; inhibition, % at 21.7 µM; AID 782, 2007; 0.37% of 220,000 active; TR-FRET eIF4E-eIF4GI(517-606) binding, 2 h;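 active = inhibition above about 30%, limit read from the data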
# PKD1 inh – inhibitors of human PKD1 kinase, biochemical, fluorescence polarization; 0.056% of 200,000 active; inhibition, % (test concentration not listed); PKD1 kinase fluorescence polarization assay
# RBBP9 inhibitor – human RBBP9 inhibitors, primary screen, biochemical, fluorescence polarization, FP-Rh probe, HTS; Serine hydrolase RBBP9 (Homo sapiens), O75884; recombinant RBBP9; inhibition, % at 7.94 µM; 0.2% of 220,000 active; AID 1515, 2009;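 active = inhibition above the campaign mean of all tested compounds plus 3 SD, cut at about 14% in these data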
# Target sequence (O75884 whole entry, looked up): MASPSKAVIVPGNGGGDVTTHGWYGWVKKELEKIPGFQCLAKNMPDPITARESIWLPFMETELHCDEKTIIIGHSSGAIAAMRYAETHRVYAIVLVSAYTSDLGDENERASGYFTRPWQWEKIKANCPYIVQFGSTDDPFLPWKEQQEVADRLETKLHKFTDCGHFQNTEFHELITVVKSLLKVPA
#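 Test system: recombinant human RBBP9; Timing: 30 min then 45 min, 25 °C; Detection: fluorescence polarization; Control set: RBBP9 with DMSO as uninhibited control, no-protein wells as full inhibition; Compound dosing: one concentration, 7.94 µM nominal, 0.794% DMSO; Probe or stimulus: FP-Rh activity-based probe, 375 nM before mixing.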
# EBV gp42 inh – Epstein-Barr virus gp42 inhibitors, primary screen, biochemical, uHTS, fluorescence polarization | Fluorescence polarization binding assay, mP read-out | inhibition, % (tested at 21.74 µM) | 0.42% of 220,000 active
# Target sequence (Q1HVG2 whole entry, looked up): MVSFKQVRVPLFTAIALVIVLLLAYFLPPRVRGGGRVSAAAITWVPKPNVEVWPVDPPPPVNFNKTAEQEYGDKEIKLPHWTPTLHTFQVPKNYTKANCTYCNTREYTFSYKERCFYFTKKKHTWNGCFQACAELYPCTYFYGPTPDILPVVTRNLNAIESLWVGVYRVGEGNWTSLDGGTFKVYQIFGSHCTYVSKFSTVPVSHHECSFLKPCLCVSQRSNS
# 14-3-3 Bad inh – inhibitors of 14-3-3 zeta/Bad binding, primary screen, biochemical, TR-FRET, bovine 14-3-3 zeta; 14-3-3 protein zeta/delta (Bos taurus), P63103; TR-FRET 14-3-3zeta/Dy647-pBad peptide displacement, 1 h; inhibition, % at 21.7 µM; 0.71% of 220,000 active; AID 781, 2007;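 active = inhibition above about 70%, limit read from the data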
# Numbers stand for hits; n = inactive; x = no result given; [ ] = dose if it differs, or a comment. Hits are enriched below; roughly 1.6% of the tested compounds scored in any of these assays. Cut-off read from the data, not from the text of the source, unless noted: active = inhibition above about 50%; inactive = the rest.
SMILES,eIF4E-4G inh,PKD1 inh,RBBP9 inhibitor,EBV gp42 inh,14-3-3 Bad inh
C/C(=N/OC(=O)c1ccccc1)c1oc(C)nc1C,n,x,n,n,n
O=C1c2cccc3c(N4CCCCC4)ccc(c23)C(=O)N1c1ccccn1,n,n,n,129.5,n
CCOc1ccccc1CN1CCN(S(=O)(=O)CC)CC1,n,n,n,n,94.5
CCN(CC)CCN(C(=O)c1c(F)cccc1F)c1nc2cc(C)cc(C)c2s1,n,n,n,n,n
COc1cccc(N=c2oc3ccc(OC)cc3cc2-c2nc3ccccc3[nH]2)c1,n,n,n,n,79[fluorescence artefact?]
O=C(CN1CCC(N2CCCCC2)CC1)N1CCCc2ccccc21,n,n,n,n,86.9
Cn1c(-c2ccc(C=O)s2)nc2c3ccccc3c3ccccc3c21,n,n,n,94,n
CCOC(=O)Cn1c(=O)oc2cc(S(=O)(=O)NCc3ccccn3)ccc21,n,n,n,n,n
Cc1cc(C)c(NC(=O)COC(=O)/C=C/c2cccs2)c(C)c1,n,n,n,n,n
CC1CN(Cc2ccccc2)c2nc3c(c(=O)[nH]c(=O)n3C)n2C1 (stereo unspecified),83,x,n,n,n
O=C(Nc1ccc([N+](=O)[O-])cc1)c1cc(-c2ccccn2)nc2c(Cl)cccc12,n,n,n,n,71
CC(=O)c1ccc(Nc2ncnc3c2oc2ccccc23)cc1,n,n,n,n,72
Cn1c(=O)c2c(nc(N3CCCCCC3)n2CC(O)COc2ccccc2)n(C)c1=O (stereo unspecified),n,n,n,n,72
Cc1cccc(Nc2n[nH]c(=S)s2)c1C,58,n,n,n,n
CCOC(=O)c1c(CN2CCN(C)CC2)oc2ccc(O)cc12,n,n,n,n,74.7
O=C(NNc1c(Cl)cccc1Cl)c1cccs1,n,x,n,n,91
CCC(=O)NC(=S)Nc1ccc(NC(=O)c2ccc([N+](=O)[O-])cc2)cc1,56[fluorescence artefact?],n,n,n,n
Cc1ccc(C)c(N/N=C2\CCCNC2=O)c1,n,n,n,n,n
O=C(O)CCNC(=O)C12CC3CC(CC(C3)C1)C2,n,n,n,n,n
O=C(O)c1cccc(S(=O)(=O)N2CCSCC2)c1,n,n,n,n,77
O=C(CCC(=O)OC(C(=O)c1ccccc1)c1ccccc1)Nc1ccccc1 (stereo unspecified),n,n,n,n,87.1
CCOc1ccccc1NC(=O)c1cc(-c2ccncc2)nc2c(Cl)cccc12,n,n,n,n,73
COC(=O)c1cc2c(-c3ccccc3)c(C)c3ccccn3c-2c1C(=O)OC,n,n,n,65,n
Cc1ccc2c(c1)N(CCC(=O)NCc1ccco1)C(=O)CO2,n,n,n,n,n
COc1ccc(S(=O)(=O)Nc2nnc(Cc3ccc(OC)c(OC)c3)s2)cc1,n,n,n,n,n
SMILES,eIF4E-4G inh,PKD1 inh,RBBP9 inhibitor,EBV gp42 inh,14-3-3 Bad inh
COC(=O)CC1C(=O)NCCN1C(=O)CSc1nc2ccccc2s1 (stereo unspecified),n,n,n,n,n
COc1ccc(CC(=O)N/N=C(\C)CC(=O)NCc2ccco2)cc1OC,n,x,n,n,n
CCOc1cc2[nH]c(=S)n(CCC(=O)NCc3ccco3)c(=O)c2cc1OCC,n,n,n,n,n
O=[N+]([O-])c1cc(/C=N\O)ccc1Oc1ccc(F)cc1,n,n,n,n,85
CC(=O)c1csc(-c2ccccc2)n1,n,n,n,n,n
O=C(N=Nc1c(O)[nH]c2ccc(Cl)cc12)c1cc(-c2cccs2)nc2ccccc12,n,n,n,n,88[fluorescence artefact?]
Cc1cccc(C)c1OCC(O)CNC(C)C (stereo unspecified),n,n,n,n,n
Clc1ccc(/C=N/Nc2ncnc3nc[nH]c23)cc1,66.0,x,n,n,n
CCOc1ccc(S(=O)(=O)Nc2ccc(S(=O)(=O)N3CCCC3)cc2)cc1,n,n,n,n,n
Cc1sc(NC(=O)CN2CCOCC2)c(C#N)c1C,n,x,n,n,n
Cc1ccc(/C=N/NC(=O)CN2CCN(Cc3ccccc3Cl)CC2)o1,n,x,n,n,n
COc1ccccc1-c1ccc(/C=C2\C=CC(=O)O2)o1,n,x,n,n,n
CC(=O)N1CCc2cc(S(=O)(=O)NCCC(=O)N3CCN(Cc4ccccc4)CC3)ccc21,n,n,n,n,n
CC1CCN(CCOc2ccc(Cl)c(Cl)c2)CC1,n,n,n,n,n
NNC(=O)c1cnn(-c2ccccc2)c1-n1cccc1,n,n,n,n,n
Cc1cccc(-n2c(SCc3cc(=O)n4ccsc4n3)nc3ccccc32)c1,n,n,n,77.9,n
Cc1ccc(S(=O)(=O)NC(=O)Nc2ccc(OC(F)F)cc2)cc1,n,x,n,n,n
C=C1c2cccc(O)c2C(O)=C2C(=O)[C@]3(O)C(O)=C(C(N)=O)C(=O)[C@@H](N(C)C)[C@@H]3[C@@H](O)[C@H]12,n,n,37,n,n
Cn1c(SCC(=O)NCc2cccs2)nnc1-c1ccc(O)cc1,n,n,n,n,n
COc1cc2c(cc1OC)CN(S(C)(=O)=O)CC2,n,n,n,n,n
S=C(NNc1ccnc2cc(Cl)ccc12)Nc1ccc(Cl)cc1Cl,n,x,n,n,91.6
Cc1cc(-c2onc(C)c2C(=O)Oc2ccc(Cl)cc2)no1,n,x,n,n,n
CC(=O)c1csc(Nc2ccccc2Cl)n1,n,x,n,n,90.0
OC(COC(c1ccccc1)c1ccccc1)CN1CCOCC1 (stereo unspecified),n,n,n,n,n
O=S(=O)(Nc1ccncc1Cl)c1ccc2ccccc2c1,n,n,n,n,72
SMILES,eIF4E-4G inh,PKD1 inh,RBBP9 inhibitor,EBV gp42 inh,14-3-3 Bad inh
CCC(=O)Nc1cc(-c2cc3ccccc3oc2=O)ccc1OC,n,n,n,n,n
CCN(CC)CC(C)(C)COC(=O)c1oc2ccccc2c1C,n,x,n,n,n
CN1CCN(C2=Nc3c(Cl)cc(Cl)c4cccc2c34)CC1,n,n,n,63.1,n
CCc1nnc(NC(=O)Cn2nc(-c3ccccc3OC)ccc2=O)s1,35.8,n,n,n,n
CC(=O)Oc1ccc(C(c2ccc(OC(C)=O)cc2)c2ccccn2)cc1,n,n,25,n,n
O=C(/C=C/c1cc[n+](CC(=O)c2ccc3cccc4c3c2CC4)cc1)c1ccc2cccc3c2c1CC3,n,x,n,n,94.4
Cn1c(=O)cc(Nc2ccccc2)c2c(=O)n(-c3ccccc3)c(=O)n(-c3ccccc3)c21,n,x,n,n,n
O=C(N/N=C/c1ccc2c(c1)OCO2)c1sc2cccc(Cl)c2c1Cl,n,n,n,n,n
CN(C)CCCN1C(=O)c2cccc3c(Br)ccc(c23)C1=O,n,n,n,77,n
